In ChEMBL document CHEMBL4196017, “Design, synthesis and identification of silicon-containing HCV NS5A inhibitors with pan-genotype activity” (Eur J Med Chem, 2018):

Experiments:
[1] = Protein binding in rat plasma at 1 uM after 6 hrs by UPLC-MS/MS based equilibrium dialysis method; assay type: ADME, cell-free; conditions: read-out: PPB (converted)
Outline: (§1)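 Equilibrium dialysis: plasma (pH 7.4) preincubated 15 min at 37 °C, spiked with compound at 1 or 10 µM (0.5% DMSO final); dialysed against 100 mM phosphate buffer pH 7.4, 6 h at 37 °C, 100 rpm; donor and receiver samples analysed by UPLC-MS/MS.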

[2] = Metabolic stability in mouse liver microsomes assessed as parent compound remaining at 0.2 uM preincubated for 5 mins followed by NADPH addition measured up to 60 mins by UPLC-MS/MS analysis; assay type: ADME, microsome; conditions: read-out: Stability
Outline: (§2)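 Pooled mouse, rat or human liver microsomes 0.2 mg/mL with 1 mM NADPH, 5 mM MgCl2, 100 mM potassium phosphate pH 7.4 and 0.2 µM compound; 5-min preincubation at 37 °C, NADPH start, sampled at 5, 15, 30, 60 min; ice-cold acetonitrile stop; UPLC-MS/MS; percent parent remaining at 60 min.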

[3] = Metabolic stability in rat liver microsomes assessed as parent compound remaining at 0.2 uM preincubated for 5 mins followed by NADPH addition measured up to 60 mins by UPLC-MS/MS analysis; assay type: ADME, microsome; conditions: read-out: Stability; outline: as §2
[4] = Tmax in mouse at 10 mg/kg, ig administered as single dose by UPLC-MS/MS analysis; assay type: ADME, organism-based; conditions: in vivo, po
Outline: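 Adult male mice (12 h light-dark, 22 °C, 55% humidity) fasted 12 h with free water, then given a single 10 mg/kg intragastric dose; plasma concentrations by UPLC-MS/MS; PK parameters calculated by software.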

[5] = Tmax in beagle dog at 2 mg/kg, po administered as single dose by UPLC-MS/MS analysis; assay type: ADME, organism-based, Canis lupus familiaris; conditions: in vivo
[6] = AUC (0 to t) in beagle dog at 2 mg/kg, po administered as single dose by UPLC-MS/MS analysis; assay type: ADME, organism-based, Canis lupus familiaris; conditions: in vivo
[7] = Protein binding in dog plasma at 1 uM after 6 hrs by UPLC-MS/MS based equilibrium dialysis method; assay type: ADME, cell-free, Canis lupus familiaris; conditions: read-out: PPB (converted); outline: as §1
[8] = Protein binding in dog plasma at 10 uM after 6 hrs by UPLC-MS/MS based equilibrium dialysis method; assay type: ADME, cell-free, Canis lupus familiaris; conditions: read-out: PPB (converted); outline: as §1
[9] = Protein binding in human plasma at 1 uM after 6 hrs by UPLC-MS/MS based equilibrium dialysis method; assay type: ADME, cell-free; conditions: read-out: PPB (converted); outline: as §1
[10] = Apparent permeability from apical to basolateral side in human Caco2 cells after 90 mins by UPLC-MS/MS analysis; assay type: ADME, cell-based; conditions: Caco-2
Outline: (§3)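 Caco-2 cells on Transwell inserts grown 21-23 days to TEER ≥200 Ω cm²; rinsed with warm HBSS, preincubated 30 min at 37 °C in 2% BSA with or without inhibitor; compound in 2% BSA added apical or basolateral, 90 min at 37 °C; receiver sampled, UPLC-MS/MS; duplicate; Papp calculated.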

[11] = Efflux ratio of apparent permeability in human Caco2 cells after 90 mins by UPLC-MS/MS analysis; assay type: ADME, cell-based; conditions: Caco-2; outline: as §3
[12] = Ratio of drug uptake in Sprague-Dawley rat liver to plasma at 10 mg/kg, ig administered as single dose measured after 8 hrs by UPLC-MS/MS analysis; assay type: ADME, organism-based; conditions: po
Cytochrome P450 2C9 = Cytochrome P450 2C9 (Homo sapiens, UniProt P11712); experiment: Inhibition of CYP2C9 in human liver microsomes at 1 to 10 uM using tolbutamide as substrate preincubated for 5 mins followed by NADPH addition measured after 30 mins by UPLC-MS/MS analysis relative to control; assay type: ADME; conditions: 0.5 h
Cytochrome P450 2B6 = target: T1, Cytochrome P450 2B6 (Homo sapiens, UniProt P20813); experiment: Inhibition of CYP2B6 in human liver microsomes at 1 to 10 uM using bupropion hydrochloride as substrate preincubated for 5 mins followed by NADPH addition measured after 30 mins by UPLC-MS/MS analysis relative to control; assay type: ADME; conditions: 0.5 h
T1 sequence (P20813 whole entry): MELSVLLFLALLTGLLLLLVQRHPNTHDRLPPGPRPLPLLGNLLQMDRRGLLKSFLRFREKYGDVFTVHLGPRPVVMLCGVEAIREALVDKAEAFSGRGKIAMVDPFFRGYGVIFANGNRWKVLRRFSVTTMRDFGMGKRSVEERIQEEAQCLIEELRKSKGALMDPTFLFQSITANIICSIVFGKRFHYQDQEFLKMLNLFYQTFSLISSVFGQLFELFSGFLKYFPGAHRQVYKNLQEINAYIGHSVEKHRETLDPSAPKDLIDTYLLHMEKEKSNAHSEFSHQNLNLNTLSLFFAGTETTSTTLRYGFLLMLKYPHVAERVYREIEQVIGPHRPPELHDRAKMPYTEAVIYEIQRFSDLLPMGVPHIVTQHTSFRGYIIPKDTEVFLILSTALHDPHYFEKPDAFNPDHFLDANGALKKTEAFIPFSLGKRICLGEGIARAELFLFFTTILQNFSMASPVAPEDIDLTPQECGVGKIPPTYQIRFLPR

Cytochrome P450 1A2 = target: T2, Cytochrome P450 1A2 (Homo sapiens, UniProt P05177); experiment: Inhibition of CYP1A2 in human liver microsomes at 1 to 10 uM using phenacetin as substrate preincubated for 5 mins followed by NADPH addition measured after 30 mins by UPLC-MS/MS analysis relative to control; assay type: ADME; conditions: 0.5 h
T2 sequence (P05177 whole entry): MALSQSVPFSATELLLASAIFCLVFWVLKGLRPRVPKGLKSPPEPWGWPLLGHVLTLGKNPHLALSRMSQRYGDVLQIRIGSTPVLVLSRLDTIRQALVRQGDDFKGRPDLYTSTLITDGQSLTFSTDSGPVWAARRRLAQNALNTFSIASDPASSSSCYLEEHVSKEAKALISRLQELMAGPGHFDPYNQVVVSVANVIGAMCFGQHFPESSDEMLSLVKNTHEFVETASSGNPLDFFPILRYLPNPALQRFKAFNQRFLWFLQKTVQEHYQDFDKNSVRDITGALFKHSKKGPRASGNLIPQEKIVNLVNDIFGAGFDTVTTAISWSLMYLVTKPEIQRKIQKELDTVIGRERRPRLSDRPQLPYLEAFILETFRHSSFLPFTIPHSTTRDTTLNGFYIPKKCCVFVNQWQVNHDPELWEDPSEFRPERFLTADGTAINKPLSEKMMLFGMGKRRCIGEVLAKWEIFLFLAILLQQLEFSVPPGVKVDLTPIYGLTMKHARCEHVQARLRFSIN

hERG (KCNH2) [13] = target: T3, hERG (KCNH2) (Homo sapiens, UniProt Q12809); experiment: Inhibition of human ERG assessed as reduction in peak tail current at 3 uM at holding potential of -80 mV by patch clamp method relative to control
Outline: (§4)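 Whole-cell patch clamp, room temperature; hold -80 mV, 2 s +50 mV depolarization then 3 s -50 mV repolarization every 30 s; peak tail current referenced to initial 50 ms step to -50 mV; 3 min vehicle stabilization, then test solution until stable (<5% over ~5 sweeps) or 6 min max; mean ± SD, n = 3.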

hERG (KCNH2) [14] = target: T3, hERG (KCNH2); experiment: Inhibition of human ERG assessed as reduction in peak tail current at 10 uM at holding potential of -80 mV by patch clamp method relative to control; outline: as §4

T3 sequence (Q12809 whole entry): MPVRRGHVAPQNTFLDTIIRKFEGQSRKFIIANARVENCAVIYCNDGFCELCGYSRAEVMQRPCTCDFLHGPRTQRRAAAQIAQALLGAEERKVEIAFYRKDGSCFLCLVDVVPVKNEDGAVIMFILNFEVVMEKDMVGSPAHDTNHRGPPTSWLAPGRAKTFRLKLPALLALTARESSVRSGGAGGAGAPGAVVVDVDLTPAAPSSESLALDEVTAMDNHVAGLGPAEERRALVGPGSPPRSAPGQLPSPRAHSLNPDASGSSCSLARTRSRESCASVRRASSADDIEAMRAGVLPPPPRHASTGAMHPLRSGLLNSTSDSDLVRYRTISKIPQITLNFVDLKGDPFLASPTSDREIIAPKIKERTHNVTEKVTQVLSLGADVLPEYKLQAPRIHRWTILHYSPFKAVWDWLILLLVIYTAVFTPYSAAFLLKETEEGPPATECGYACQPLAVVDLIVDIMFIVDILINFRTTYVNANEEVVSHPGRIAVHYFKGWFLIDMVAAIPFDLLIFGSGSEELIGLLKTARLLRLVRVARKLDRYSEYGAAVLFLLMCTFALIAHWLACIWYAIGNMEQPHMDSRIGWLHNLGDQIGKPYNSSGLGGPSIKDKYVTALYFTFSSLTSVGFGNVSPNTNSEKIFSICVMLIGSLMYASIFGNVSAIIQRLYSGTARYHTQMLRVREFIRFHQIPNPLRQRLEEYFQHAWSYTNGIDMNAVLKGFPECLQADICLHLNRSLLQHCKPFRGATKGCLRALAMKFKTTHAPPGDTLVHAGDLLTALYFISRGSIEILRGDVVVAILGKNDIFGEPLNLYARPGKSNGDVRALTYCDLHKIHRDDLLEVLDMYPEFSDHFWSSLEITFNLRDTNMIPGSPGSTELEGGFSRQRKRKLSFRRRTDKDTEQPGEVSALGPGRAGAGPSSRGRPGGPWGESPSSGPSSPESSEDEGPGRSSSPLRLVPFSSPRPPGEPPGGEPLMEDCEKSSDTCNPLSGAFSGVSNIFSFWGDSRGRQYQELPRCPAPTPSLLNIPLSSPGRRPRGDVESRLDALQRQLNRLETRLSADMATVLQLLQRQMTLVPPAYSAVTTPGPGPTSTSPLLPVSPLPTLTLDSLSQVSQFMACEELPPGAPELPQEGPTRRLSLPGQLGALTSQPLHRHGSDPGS
Cytochrome P450 2C9, sequence (P11712 whole entry): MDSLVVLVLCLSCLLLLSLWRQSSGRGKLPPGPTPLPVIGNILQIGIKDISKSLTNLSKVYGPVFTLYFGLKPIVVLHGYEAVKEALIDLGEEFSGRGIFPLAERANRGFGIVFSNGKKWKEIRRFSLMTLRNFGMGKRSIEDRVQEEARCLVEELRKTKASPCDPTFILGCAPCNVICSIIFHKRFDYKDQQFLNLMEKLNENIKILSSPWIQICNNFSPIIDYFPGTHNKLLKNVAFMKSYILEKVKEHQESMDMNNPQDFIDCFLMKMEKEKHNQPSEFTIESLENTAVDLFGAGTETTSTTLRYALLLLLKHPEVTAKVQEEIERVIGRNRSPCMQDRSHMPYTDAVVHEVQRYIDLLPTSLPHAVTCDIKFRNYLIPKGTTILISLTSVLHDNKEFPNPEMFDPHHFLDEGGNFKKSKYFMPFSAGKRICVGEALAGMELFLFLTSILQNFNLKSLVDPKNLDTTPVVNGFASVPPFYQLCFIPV

SMILES	fraction unbound at 6 h, 1 µM [1]	remaining at 1 h, 0.2 µM [2] [%]	remaining at 1 h, 0.2 µM [3] [%]	Tmax [4] [h]	Tmax [5] [h]	AUC(0-t) [6] [ng·h/mL]	fraction unbound at 6 h, 1 µM [7]	fraction unbound at 6 h, 10 µM [8]	fraction unbound at 6 h, 1 µM [9]	Papp A→B at 1.5 h [10] [×10⁻⁶ cm/s]	efflux ratio at 1.5 h [11]	Kp at 8 h [12]	inhibition (INH) (Cytochrome P450 2C9)	inhibition (INH) (Cytochrome P450 2B6)	inhibition (INH) (Cytochrome P450 1A2)	inhibition at 3 µM (hERG (KCNH2) [13]) [%]	inhibition at 10 µM (hERG (KCNH2) [14]) [%]
CC[Si](CC)(CC)c1ccc(N2[C@H](c3ccc(NC(=O)[C@@H]4CCCN4C(=O)[C@@H](NC(=O)OC)C(C)C)cc3)CC[C@H]2c2ccc(NC(=O)[C@@H]3CCCN3C(=O)[C@@H](NC(=O)OC)C(C)C)cc2)cc1	9e-05	92.7	98	3	10.5	605	4e-05	6e-05	8e-05	0.07	0.8	52.9	Not Active	Not Active	Not Active	6.9	8.7
COC(=O)N[C@H](C(=O)N1CCC[C@H]1C(=O)Nc1ccc([C@@H]2CC[C@@H](c3ccc(NC(=O)[C@@H]4CCCN4C(=O)[C@@H](NC(=O)OC)C(C)C)cc3)N2c2ccc(C(C)(C)C)cc2)cc1)C(C)C [OMBITASVIR]	2e-05	88.7	101	3	8.3	188	2e-05	1e-05	3e-05	0.08	6.7	33.5	Not Active	Not Active	Not Active	1.1	1.8
